{"data": "Assay results pooled from the literature", "organism": "Streptococcus pneumoniae", "note": "Lines come from different studies, so protocols differ."}
{"SMILES": "CN(C)c1ccc(-c2ccc3cc4c(c(O)c3c2)C(=O)C2=C(O)[C@]3(O)C(=O)C(C(N)=O)=C(O)[C@@H](N(C)C)[C@@H]3C[C@@H]2C4)cc1", "effect on": "microbial growth", "technique": "broth dilution", "strain": "ATCC49619", "quantity": "MIC", "result": "32 µg/mL"}
{"SMILES": "CC[C@H]1OC(=O)[C@H](C)[C@@H](O[C@H]2C[C@@](C)(OC)[C@@H](O)[C@H](C)O2)[C@H](C)[C@@H](O[C@@H]2O[C@H](C)C[C@H](N(C)C)[C@H]2O)[C@](C)(OC)C[C@@H](C)C(=O)[C@H](C)[C@@H](O)[C@]1(C)O", "effect on": "microbial growth", "quantity": "MIC90", "result": "256 µg/mL"}
{"SMILES": "O=C(O)CN1C(=O)/C(=C/c2c3ccccc3c(-c3ccc(N(c4ccccc4)c4ccccc4)cc3)c3ccccc23)NC1=S", "effect on": "microbial killing", "technique": "broth dilution", "strain": "ATCC49619", "quantity": "MBC", "result": "> 1000 µg/mL"}
{"SMILES": "COc1cc(Cc2cnc(N)nc2N)cc(OC)c1OC", "effect on": "microbial killing", "technique": "broth dilution", "time": "48 h", "quantity": "MBC", "result": "0.25 µg/mL"}
{"SMILES": "CN(C)c1cc(CNCC(C)(C)C)c(O)c2c1C[C@H]1C[C@H]3[C@H](N(C)C)C(O)=C(C(N)=O)C(=O)[C@@]3(O)C(O)=C1C2=O", "effect on": "microbial growth", "strain": "157E", "quantity": "MIC", "result": "< 0.06 µg/mL"}
{"SMILES": "O=c1[nH]cc(F)c(=O)[nH]1", "effect on": "microbial killing", "technique": "broth dilution", "time": "48 h", "quantity": "MBC", "result": "0.25 µg/mL"}
{"SMILES": "CN(C)[C@@H]1C(O)=C(C(N)=O)C(=O)[C@@]2(O)C(O)=C3C(=O)c4c(cc5ccc(-c6cccnc6)cc5c4O)C[C@H]3C[C@@H]12", "effect on": "microbial growth", "technique": "broth dilution", "strain": "ATCC49619", "quantity": "MIC", "result": "32 µg/mL"}
{"SMILES": "O=C(O)CN1C(=O)/C(=C/c2ccc(-c3ccc(N(c4ccccc4)c4ccccc4)cc3)cc2)SC1=S", "effect on": "microbial killing", "technique": "broth dilution", "strain": "ATCC49619", "quantity": "MBC", "result": "500 µg/mL"}
